One compound from ChEMBL document CHEMBL3259611, “Suppression of inflammatory responses by handelin, a guaianolide dimer from Chrysanthemum boreale, via downregulation of NF-κB signaling and pro-inflammatory cytokine production” (J Nat Prod, 2014) can be followed below.

The source made the active and inactive calls. The rule behind the calls is not given here.

Assay [1] addresses Transcription factor p65 (Mus musculus) (UniProt Q04207). Description: Inhibition of LPS-induced NF-kappaB p65 binding to DNA in mouse RAW264.7 cells at 10 to 40 uM after 1.5 hrs by spectrophotometry. It counts as cell-based.
For assay [2] the target is unchanged. Kind of assay: Inhibition of LPS-induced NF-kappaB p65 binding to DNA in mouse RAW264.7 cells at 10 to 40 uM after 1.5 hrs by spectrophotometry in presence of mutant oligonucleotide. It counts as cell-based.
The next assay has as its target JNK1/JNK2 (Mus musculus) (UniProt Q91Y86+Q9WTU6). Kind of assay: Inhibition LPS-induced JNK1/2 phosphorylation at Thr183/[…] in mouse RAW264.7 cells at 20 uM administered 30 mins prior to LPS challenge measured after 30 mins by Western blotting analysis. It counts as cell-based. In short, it runs like this: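 RAW 264.7 cells pretreated with compound for 30 min, then stimulated with LPS for 30 min. Protein extracts were Western blotted for phosphorylated ERK and JNK (SDS-PAGE, PVDF, ECL detection).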
A general note: Immunoblotting shows a protein as a band on a membrane.

Assay [3] deals with RAW264.7. Description: Inhibition of LPS-induced NFkappaB transcriptional activity in mouse RAW264.7 cells assessed as […] at 10 uM after 30 mins by Western blotting analysis relative to control. Format: cell-based. In short, it runs like this: (§1)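 Macrophages were exposed to compound for 30 min before LPS stimulation, with proteins extracted 30 min later. Nuclear extracts were prepared in Tris/KCl/NP-40 lysis buffer, then 420 mM NaCl buffer, and the cytosolic fraction was kept for IκB-α. Western blot on PVDF with ECL detection. Tests in triplicate; representative of three separate experiments.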

For assay [4], the system named is RAW264.7. Kind of assay: Antiinflammatory activity in mouse RAW264.7 cells assessed as inhibition LPS-induced miR-155 mRNA expression after 8 hrs by RT-PCR analysis. Format: functional, cell-based. In a few lines:
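LPS-stimulated RAW 264.7 cells, with or without compound, for 8 h. miR-155 measured by TaqMan qRT-PCR on 10 ng RNA, with stem-loop primer RT at 16 °C 30 min, 42 °C 30 min, 85 °C 5 min. Expression given as a ratio to β-actin. Mean ± SD of triplicates.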

The target in assay [5] is Transcription factor p65 (Mus musculus) (UniProt Q04207). Description: Inhibition of LPS-induced NFkappaB P65 protein nuclear translocation in mouse RAW264.7 cells at 40 uM after 30 mins by Western blotting analysis relative to control. Format: cell-based. In short, it runs like this: as §1
Sequence of Transcription factor p65 (Mus musculus) (Q04207 whole entry): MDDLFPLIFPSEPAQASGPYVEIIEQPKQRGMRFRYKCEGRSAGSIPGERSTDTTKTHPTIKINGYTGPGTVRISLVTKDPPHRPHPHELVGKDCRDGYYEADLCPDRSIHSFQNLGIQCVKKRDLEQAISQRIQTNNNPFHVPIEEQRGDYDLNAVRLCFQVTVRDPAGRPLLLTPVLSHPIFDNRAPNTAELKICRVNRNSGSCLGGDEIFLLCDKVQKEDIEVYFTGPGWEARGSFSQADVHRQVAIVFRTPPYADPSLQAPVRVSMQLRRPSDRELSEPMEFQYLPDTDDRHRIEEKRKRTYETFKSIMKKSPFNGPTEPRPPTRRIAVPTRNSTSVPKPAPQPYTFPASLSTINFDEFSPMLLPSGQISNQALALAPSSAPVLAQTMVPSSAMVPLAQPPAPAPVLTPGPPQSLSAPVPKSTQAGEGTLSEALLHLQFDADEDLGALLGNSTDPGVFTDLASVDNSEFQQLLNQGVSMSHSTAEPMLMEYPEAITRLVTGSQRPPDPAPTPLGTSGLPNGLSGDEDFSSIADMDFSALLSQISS
In assay [6] the test system is RAW264.7. Kind of assay: Antiinflammatory activity in mouse RAW264.7 cells assessed as inhibition of LPS-induced iNOS mRNA expression at 40 uM after 5 hrs by RT-PCR analysis relative to control. It counts as functional. In a few lines:
(§2)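 RAW 264.7 cells exposed to 1 μg/mL LPS with or without compound for 5 h. Total RNA was analysed by RT-PCR: 25−30 cycles with annealing at 55 °C. Products were separated on 2% agarose gel with SYBR-Safe staining. Experiments in triplicate.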

In assay [7] the test system is RAW264.7. Description: Antiinflammatory activity in mouse RAW264.7 cells assessed as inhibition LPS-induced IL-1beta protein expression at 40 uM after 4 hrs by Western blotting analysis. Format: functional. In a few lines: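 RAW 264.7 cells stimulated with LPS (1 μg/mL) with or without compound for 4 h. Lysates were resolved by 6−15% SDS-PAGE and blotted to PVDF. Blocked in 5% milk/PBST, primary antibody overnight at 4 °C, secondary antibody 2 h, detected by ECL. Triplicate, representative of three experiments.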

Assay [8] deals with RAW264.7. Description: Inhibition of LPS-induced NFkappaB transcriptional activity in mouse RAW264.7 cells assessed as […] at 40 uM after 30 mins by Western blotting analysis relative to control. It counts as cell-based. In short, it runs like this:
as §1

Assay [9] deals with T1, Nuclear factor NF-kappa-B p105 subunit (Mus musculus) (UniProt P25799).
T1 sequence (whole entry): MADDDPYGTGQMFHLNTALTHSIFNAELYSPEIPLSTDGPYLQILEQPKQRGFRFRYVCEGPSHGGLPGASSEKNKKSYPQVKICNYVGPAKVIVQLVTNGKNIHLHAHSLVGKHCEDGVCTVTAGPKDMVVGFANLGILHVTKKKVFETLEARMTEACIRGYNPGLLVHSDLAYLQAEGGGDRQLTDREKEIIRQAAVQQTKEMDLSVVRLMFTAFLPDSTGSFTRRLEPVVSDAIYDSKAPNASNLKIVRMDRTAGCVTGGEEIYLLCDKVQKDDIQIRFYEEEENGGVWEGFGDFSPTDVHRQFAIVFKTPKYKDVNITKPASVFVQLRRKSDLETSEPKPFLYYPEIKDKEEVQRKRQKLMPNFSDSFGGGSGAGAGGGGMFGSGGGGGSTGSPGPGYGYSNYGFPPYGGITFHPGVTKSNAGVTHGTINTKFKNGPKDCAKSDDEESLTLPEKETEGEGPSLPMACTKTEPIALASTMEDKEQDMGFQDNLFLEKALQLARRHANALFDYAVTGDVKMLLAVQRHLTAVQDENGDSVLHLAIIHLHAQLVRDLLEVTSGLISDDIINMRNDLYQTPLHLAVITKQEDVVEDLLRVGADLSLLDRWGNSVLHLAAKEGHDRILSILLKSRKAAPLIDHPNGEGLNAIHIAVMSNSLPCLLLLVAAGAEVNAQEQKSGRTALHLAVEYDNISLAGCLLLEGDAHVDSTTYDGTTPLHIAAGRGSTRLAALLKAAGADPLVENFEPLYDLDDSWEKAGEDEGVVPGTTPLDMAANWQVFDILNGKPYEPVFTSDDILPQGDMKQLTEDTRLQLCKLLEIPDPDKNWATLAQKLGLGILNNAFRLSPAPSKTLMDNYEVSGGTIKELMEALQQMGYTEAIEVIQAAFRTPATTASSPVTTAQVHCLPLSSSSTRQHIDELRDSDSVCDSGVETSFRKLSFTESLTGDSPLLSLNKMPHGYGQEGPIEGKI
Description: Inhibition of LPS-induced NF-kappaB p50 binding to DNA in mouse RAW264.7 cells at 10 to 40 uM after 1.5 hrs by spectrophotometry in presence of mutant oligonucleotide. Format: cell-based.

The subject of assay [10] is RAW264.7. Description: Antiinflammatory activity in mouse RAW264.7 cells assessed as inhibition of LPS-induced COX2 mRNA expression at 20 uM after 5 hrs by RT-PCR analysis relative to control. It counts as functional. In a few lines:
as §2

In assay [11] the test system is RAW264.7. Kind of assay: Antiinflammatory activity in mouse RAW264.7 cells assessed as inhibition LPS-induced TNF-alpha protein expression at 20 uM after 4 hrs by Western blotting analysis relative to control. Format: functional.
Assay [12] addresses Transcription factor p65 (Mus musculus) (UniProt Q04207). Description: Inhibition of LPS-induced NF-kappaB p65 binding to DNA in mouse RAW264.7 cells at 10 to 40 uM after 1.5 hrs by spectrophotometry in presence of wild type oligonucleotide. It counts as cell-based.
Assay [13] deals with RAW264.7. Kind of assay: Antiinflammatory activity in mouse RAW264.7 cells assessed as inhibition of LPS-induced COX2 protein expression at 20 uM after 16 hrs by Western blotting analysis relative to control. Format: functional. In short, it runs like this: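 RAW 264.7 cells given LPS (1 μg/mL) with or without compound for 16 h. Cell lysates were Western blotted for iNOS and COX-2 (6−15% SDS-PAGE, PVDF, ECL detection). Performed in triplicate.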

The subject of assay [14] is RAW264.7. Description: Inhibition of LPS-induced NFkappaB transcriptional activity in mouse RAW264.7 cells assessed as […] at 20 uM after 30 mins by Western blotting analysis relative to control. It counts as cell-based. In a few lines: as §1

Sequence of JNK1/JNK2 (Mus musculus) (Q91Y86 whole entry, looked up): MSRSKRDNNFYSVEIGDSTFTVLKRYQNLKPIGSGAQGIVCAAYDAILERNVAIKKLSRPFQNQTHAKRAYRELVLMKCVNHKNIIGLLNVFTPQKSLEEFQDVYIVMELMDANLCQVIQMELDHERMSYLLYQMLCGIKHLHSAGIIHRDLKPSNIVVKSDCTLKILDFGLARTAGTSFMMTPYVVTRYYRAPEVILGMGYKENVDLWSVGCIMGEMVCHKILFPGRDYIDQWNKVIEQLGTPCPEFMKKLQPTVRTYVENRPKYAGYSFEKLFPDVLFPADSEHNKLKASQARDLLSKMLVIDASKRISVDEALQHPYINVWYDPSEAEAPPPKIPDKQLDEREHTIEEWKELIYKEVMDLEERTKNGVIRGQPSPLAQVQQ
Sequence of JNK1/JNK2 (Mus musculus) (Q9WTU6 whole entry, looked up): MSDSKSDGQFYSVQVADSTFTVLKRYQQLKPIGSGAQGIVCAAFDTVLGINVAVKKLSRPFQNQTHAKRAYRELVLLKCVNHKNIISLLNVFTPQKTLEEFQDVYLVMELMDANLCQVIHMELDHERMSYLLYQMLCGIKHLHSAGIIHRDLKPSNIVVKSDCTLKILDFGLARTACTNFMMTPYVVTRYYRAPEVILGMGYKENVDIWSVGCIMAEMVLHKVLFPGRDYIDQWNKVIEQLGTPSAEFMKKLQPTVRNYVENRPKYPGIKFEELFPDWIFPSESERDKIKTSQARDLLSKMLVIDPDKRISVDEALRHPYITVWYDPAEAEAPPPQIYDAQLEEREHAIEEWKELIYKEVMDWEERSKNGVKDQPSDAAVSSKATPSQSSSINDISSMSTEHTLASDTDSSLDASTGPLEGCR

In the case of `C=C1C(=O)O[C@@H]2[C@@H]3[C@@]4(C=C[C@@]3(C)[C@]3(C4)C(=O)O[C@@H]4[C@H]5C(C)=CC[C@H]5[C@](C)(O)C[C@H](OC(C)=O)[C@H]43)[C@](C)(O)CC[C@@H]12`, the inhibition result (in [1]; in assay [2]; in the assay with RAW264.7 [4]; in assay [9]) was “Active” each time. The fold change (FC) at JNK1/JNK2 (Mus musculus) was 0.54; in the assay on RAW264.7 [3], 1.91; in assay [5] it was 0.49; with RAW264.7 [6], 0.58; in the assay with RAW264.7 [7], 0.65; in the assay on RAW264.7 [8] it was 1.83. Also, the “fold change (FC)” value was determined as 0.58 with RAW264.7 [10], 0.76 in the assay with RAW264.7 [11], 0.2 in the assay with RAW264.7 [13] and 1.85 with RAW264.7 [14]. For the same compound, the inhibition result in assay [12] was “inactive”.
